Test results: ChEMBL document CHEMBL3102834, “Discovery of 5-substituted pyrrolo[2,3-d]pyrimidine antifolates as dual-acting inhibitors of glycinamide ribonucleotide formyltransferase and 5-aminoimidazole-4-carboxamide ribonucleotide formyltransferase in de novo purine nucleotide biosynthesis: implications of inhibiting …” (J Med Chem, 2013)
Activity calls are given as the source filed them. The rule behind the calls is not given here.

What was measured:
[1] = Cytotoxicity against chinese hamster RT16 cells expressing human FRalpha after 96 hrs by CellTitre-Blue fluorescence assay in presence of folic acid; type: functional, cell-based; conditions: Cricetulus griseus, RT16, 96 h
Procedure, shortened: (§1)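 CHO sublines were grown in FF-RPMI/DFBS; transfectants were maintained with G418. Cells were exposed to antifolate (0–1 μM) for 96 h at 37 °C with 2 nM LCV (RT16) or 25 nM LCV (R2/PCFT4). PC43-10 cells were grown in standard RPMI1640/DFBS instead. FRα specificity was tested by adding 200 nM folic acid. Viable cells were read by CellTiter-Blue fluorescence (ex 560/em 590), and IC50 was taken from dose–response curves; means of 3–10 experiments.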

R2 [2] = assay: Cytotoxicity against chinese hamster R2 cells after 96 hrs by CellTitre-Blue fluorescence assay; conditions: Cricetulus griseus, R2, 96 h
[3] = Cytotoxicity against chinese hamster R2(VC) cells after 96 hrs by CellTitre-Blue fluorescence assay; type: functional, cell-based; conditions: Cricetulus griseus; procedure, shortened: as §1
R2 [4] = assay: Cytotoxicity against chinese hamster R2 cells expressing human PCFT4 after 96 hrs by CellTitre-Blue fluorescence assay; type: functional, cell-based, Cricetulus griseus; conditions: R2, 96 h
[5] = biological target: Bifunctional purine biosynthesis protein ATIC (Homo sapiens) (UniProt P31939); assay: Inhibition of AICARFTase in human KB cells assessed as phosphorylated AMPK at 1 mM after 48 hrs by Western blot analysis; type: cell-based
Sequence of Bifunctional purine biosynthesis protein ATIC (Homo sapiens) (P31939 whole entry, looked up): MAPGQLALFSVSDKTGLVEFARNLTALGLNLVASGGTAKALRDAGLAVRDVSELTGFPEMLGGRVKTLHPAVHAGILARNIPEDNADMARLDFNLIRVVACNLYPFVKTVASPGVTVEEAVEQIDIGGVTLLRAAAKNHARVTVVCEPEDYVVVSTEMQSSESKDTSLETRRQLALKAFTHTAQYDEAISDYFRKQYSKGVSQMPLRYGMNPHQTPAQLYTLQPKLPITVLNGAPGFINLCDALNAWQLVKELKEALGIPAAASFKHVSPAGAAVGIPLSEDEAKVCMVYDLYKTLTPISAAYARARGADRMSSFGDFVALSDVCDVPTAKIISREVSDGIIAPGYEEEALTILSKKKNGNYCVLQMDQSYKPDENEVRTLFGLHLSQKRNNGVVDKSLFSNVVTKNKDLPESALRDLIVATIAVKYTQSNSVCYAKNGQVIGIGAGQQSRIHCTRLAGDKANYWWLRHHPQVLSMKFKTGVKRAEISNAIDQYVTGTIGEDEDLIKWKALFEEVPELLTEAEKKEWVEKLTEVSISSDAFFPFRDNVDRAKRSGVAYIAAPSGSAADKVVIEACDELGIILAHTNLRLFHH
Procedure, shortened: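 KB cells were treated for 48 h with 10 μM thymidine, or with AMPK activators (metformin 10 mM, AICA 1 mM, AICAR 1 mM) against a water/DMSO vehicle. Cells were sonicated in 10 mM Tris-HCl pH 7.0 with protease/phosphatase inhibitors. 90 μg protein was run on 4–20% SDS gels and blotted for phospho-AMPK, total AMPK and β-actin, with infrared detection.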

KB [6] = assay: Cytotoxicity against human KB cells at 1 mM after 96 hrs by CellTitre-Blue fluorescence assay; type: functional; conditions: read-out: GI
Procedure, shortened: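 KB cells were exposed for 96 h at 37 °C to metformin (0–10 mM) or AICA (0–2 mM) in FF-RPMI/DFBS with 2 nM LCV. Growth was read by CellTiter-Blue fluorescence relative to drug-free cells.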

KB [7] = assay: Cytotoxicity against human KB cells expressing human RFC/FRalpha/PCFT after 96 hrs by CellTitre-Blue fluorescence assay in presence of AICA; type: functional, cell-based
Procedure, shortened: (§2)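 KB cells were grown in FF-RPMI with DFBS and 2 nM LCV, exposed to antifolate (0–1 μM) for 96 h at 37 °C, and read by CellTiter-Blue fluorescence. IC50 was taken from dose–response curves relative to untreated cells. Protection arms added adenosine 60 μM, thymidine 10 μM, AICA 320 μM, or folic acid 200 nM. Means of 3–10 experiments.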

KB [8] = assay: Cytotoxicity against human KB cells expressing human RFC/FRalpha/PCFT after 96 hrs by CellTitre-Blue fluorescence assay in presence of thymidine; type: functional, cell-based; procedure, shortened: as §2
KB [9] = assay: Cytotoxicity against human KB cells expressing human RFC/FRalpha/PCFT after 96 hrs by CellTitre-Blue fluorescence assay in presence of adenosine; type: functional, cell-based; procedure, shortened: as §2
KB [10] = assay: Induction of apoptosis in human KB cells assessed as early apoptotic cells at 1 uM after 96 hrs by Annexin V-FITC/7-AAD staining-based flow cytometry (reference value: 0.485%); type: functional
KB [11] = assay: Cell cycle arrest in human KB cells assessed as accumulation at G2/M phase at 1 uM after 96 hrs by propidium iodide staining-based flow cytometry (reference value: 13.2%); type: functional
KB [12] = assay: Induction of apoptosis in human KB cells assessed as necrotic cells at 1 uM after 96 hrs by Annexin V-FITC/7-AAD staining-based flow cytometry (RVB = 7.80%); type: functional
[13] = (§3) Inhibition of GARFTase in human KB cells assessed as incorporation of [14C]-glycine into [14C]-formyl GAR incubated 30 mins prior to [14C]-glycine addition measured after 16 hrs by radiometric assay in presence of azaserin; type: cell-based
Procedure, shortened: (§4)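 KB cells were preincubated 1 h in folate- and glutamine-free medium with 2 nM LCV and a range of drug concentrations. Azaserine (4 μM final) was added for 30 min, then 2 mM glutamine and [14C(U)]glycine (0.1 mCi/L) for 16 h at 37 °C. TCA extracts were ether-washed and run on AG1×8 anion exchange. [14C]formyl GAR was measured per mg protein, and IC50 was set against DMSO controls; three experiments.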

KB [14] = assay: as §3; type: cell-based; procedure, shortened: as §4
KB [15] = assay: Induction of apoptosis in human KB cells assessed as late apoptotic cells at 1 uM after 96 hrs by Annexin V-FITC/7-AAD staining-based flow cytometry (reference value: 2.09%); type: functional
[16] = biological target: Folate receptor alpha (Homo sapiens) (UniProt P15328); assay: Displacement of [3H]folic acid from human FRalpha expressed in chinese hamster RT16 cells after 15 mins by scintillation counting analysis; type: cell-based
Sequence of Folate receptor alpha (Homo sapiens) (P15328 25-234 limits assumed): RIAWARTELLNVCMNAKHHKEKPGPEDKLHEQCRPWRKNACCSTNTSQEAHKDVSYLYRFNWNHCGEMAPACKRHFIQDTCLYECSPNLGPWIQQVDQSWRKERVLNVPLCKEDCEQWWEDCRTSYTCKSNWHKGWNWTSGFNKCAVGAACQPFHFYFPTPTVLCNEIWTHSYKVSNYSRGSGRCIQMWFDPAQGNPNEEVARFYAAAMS
Procedure, shortened: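 FRα-expressing RT16 CHO cells (~1.5 × 10^6) were grown as monolayers. Bound folates were stripped with ice-cold acetate buffer (pH 3.5), then neutralised with HEPES-buffered saline (pH 7.4). Cells were then competed with [3H]folic acid against graded unlabelled ligand. Bound label read by scintillation, normalised to Folin-phenol protein (pmol/mg). Relative affinity = inverse molar ratio for 50% displacement, folic acid set at 1. Three experiments.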

KB [17] = assay: Cell cycle arrest in human KB cells assessed as accumulation at G1/G0 phase at 1 uM after 96 hrs by propidium iodide staining-based flow cytometry (reference value: 67.4%); type: functional
KB [18] = assay: Cell cycle arrest in human KB cells assessed as accumulation at S phase at 1 uM after 96 hrs by propidium iodide staining-based flow cytometry (reference value: 15.9%); type: functional
KB [19] = assay: Cell cycle arrest in human KB cells assessed as accumulation at sub-G1 phase at 1 uM after 96 hrs by propidium iodide staining-based flow cytometry (reference value: 3.5%); type: functional
KB [20] = assay: Induction of apoptosis in human KB cells assessed as viable cells at 1 uM after 96 hrs by Annexin V-FITC/7-AAD staining-based flow cytometry (RVB = 89.6%); type: functional; conditions: read-out: Activity
[21] = biological target: T1, Reduced folate transporter (Homo sapiens) (UniProt P41440); assay: Inhibition of human RFC expressed in chinese hamster PC43-10 cells assessed as reduction of [3H]MTX uptake at 10 uM after 48 hrs by scintillation counting analysis relative to control; type: cell-based
T1 sequence (whole entry): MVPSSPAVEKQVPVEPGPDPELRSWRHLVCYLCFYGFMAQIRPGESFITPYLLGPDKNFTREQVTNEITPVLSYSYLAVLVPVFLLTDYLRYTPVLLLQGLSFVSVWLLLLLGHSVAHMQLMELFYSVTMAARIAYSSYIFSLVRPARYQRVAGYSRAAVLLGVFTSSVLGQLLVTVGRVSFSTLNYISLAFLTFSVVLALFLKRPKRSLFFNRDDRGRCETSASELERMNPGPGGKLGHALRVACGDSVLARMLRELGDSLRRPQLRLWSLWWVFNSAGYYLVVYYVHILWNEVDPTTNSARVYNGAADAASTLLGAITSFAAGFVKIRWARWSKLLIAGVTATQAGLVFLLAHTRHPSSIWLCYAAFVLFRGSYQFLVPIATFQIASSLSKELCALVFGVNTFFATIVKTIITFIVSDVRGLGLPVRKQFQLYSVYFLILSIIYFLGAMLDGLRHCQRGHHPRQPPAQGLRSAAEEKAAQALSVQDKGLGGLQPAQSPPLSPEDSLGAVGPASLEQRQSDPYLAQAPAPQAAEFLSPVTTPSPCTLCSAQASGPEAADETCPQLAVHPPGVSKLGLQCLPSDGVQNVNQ
Procedure, shortened: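 PC43-10 CHO cells expressing human RFC (~1.5 × 10^6) were seeded 48 h before assay. Uptake of 0.5 μM [3H]MTX was run in Hank's balanced salts for 2 min at 37 °C, with or without 10 μM unlabelled inhibitor, and stopped with ice-cold PBS. Cells were dissolved in 0.5 N NaOH, counted by scintillation and normalised to Folin-phenol protein (pmol/mg). RFC-null R2 cells gave baseline. Three experiments.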

Compound: Nc1nc2[nH]cc(Cc3ccc(C(=O)N[C@@H](CCC(=O)O)C(=O)O)cc3)c2c(=O)[nH]1
- IC50 [1]: > 1000 nM
- IC50 (R2 [2]): > 1000 nM
- IC50 [3]: > 1000 nM
- IC50 (R2 [4]): > 1000 nM

Compound: Nc1nc2[nH]c(CCCCCCc3ccc(C(=O)N[C@@H](CCC(=O)O)C(=O)O)cc3)cc2c(=O)[nH]1
- IC50 [3]: > 1000 nM
- IC50 (R2 [4]): > 1000 nM

Compound: NC(=O)c1[nH]cnc1N
- inhibition [5]: inactive
- inhibition of growth at 1000 µM (KB [6]): 20%

Compound: Nc1nc2[nH]cc(CCCc3ccc(C(=O)N[C@@H](CCC(=O)O)C(=O)O)cc3)c2c(=O)[nH]1
- Activity (KB [7]): Active
- Activity (KB [8]): Active
- IC50 [1]: > 1000 nM
- IC50 (R2 [2]): > 1000 nM
- Activity (KB [9]): inactive
- IC50 [3]: > 1000 nM

Compound: Nc1nc2c(c(=O)[nH]1)C[C@@H](CCc1ccc(C(=O)N[C@@H](CCC(=O)O)C(=O)O)cc1)CN2 [LOMETREXOL]
- IC50 [3]: > 1000 nM

Compound: Nc1nc2[nH]cc(CCCCCc3ccc(C(=O)N[C@@H](CCC(=O)O)C(=O)O)cc3)c2c(=O)[nH]1
- Activity (KB [7]): inactive
- Activity (KB [8]): Active
- IC50 [1]: > 1000 nM
- IC50 (R2 [2]): > 1000 nM
- Activity (KB [9]): inactive
- IC50 [3]: > 1000 nM
- IC50 (R2 [4]): > 1000 nM

Compound: Nc1nc2[nH]c(CCCCc3ccc(C(=O)N[C@@H](CCC(=O)O)C(=O)O)cc3)cc2c(=O)[nH]1
- Activity (KB [10]): 35.5%
- Activity (KB [11]): 1.2%
- Activity (KB [12]): 0.748%
- IC50 [13]: 5.71 nM
- inhibition (KB [14]): Dose-dependent effect
- Activity (KB [15]): 28.8%
- Activity [16]: Active
- Activity (KB [17]): 22.3%
- IC50 [3]: > 1000 nM
- Activity (KB [18]): 31.4%
- Activity (KB [19]): 45.1%
- viability at 1 µM (KB [20]): 35%
- inhibition [21]: < 25%
